Drawing on ChEMBL document CHEMBL1121475, “Inhibitors of indoleethylamine N-methyltransferase. Derivatives of 3-methyl-2-thiazolidinimine. In vitro, in vivo, and metabolic studies” (J Med Chem, 1980), this text covers Radioactivity and Administered dose for one molecule.

Values joined by “and” are separate entries in the source; they are usually repeats but may differ in a detail not shown here. Identical values can stand only once.

The subject of data set [1] is Oryctolagus cuniculus. Briefly: Evaluation of formation of 3-Methyl-thiazolidin-2-ylideneamine from the radiolabeled compound, orally administered, from rabbit 1,2 plasma was analyzed by Gas-liquid chromatographic analysis. It is filed as ADME, organism-based. The note with it: in vivo, po. Put shortly: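 Rabbit 1 was given [14C]-labelled parent amide, 100 mg/kg (204.6 dpm/μg), orally by gavage and killed 2 h later. Urine (0-2 h), blood, liver, lung and kidney were collected. Samples were extracted, trimethylsilylated with BSA/pyridine at 70 °C for 12-16 h, and run by GLC on 3% OV-210 at 95 °C against the internal standard 3-ethyl-2-thiazolidinimine. Output is % of radioactivity present as the metabolite, mean of two determinations.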

Data set [2] concerns Oryctolagus cuniculus. Put plainly: 100 mg/kg of [14C]- radiolabeled compound was orally (gavage) injected in rabbit, and radioactivity content in feces was estimated. It is filed as ADME, organism-based. The note with it: in vivo, po. In short, it runs like this:
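Rabbit given 100 mg/kg [14C]-labelled drug by gavage, 204.6 dpm/μg, in water/0.1 N HCl at 6.66 mg/mL. Rabbit 1 was killed at 2 h and liver, lung, kidney and blood taken; tissue values are μg equivalents/g and tissue:plasma ratio. Rabbit 3 was kept for urine (0-24, 24-48, 48-72 h) and feces (0-48 h), expressed as % of dose.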

In data set [3] the test system is Oryctolagus cuniculus. Briefly: 100 mg/kg of [14C]- radiolabeled compound was orally (gavage) administered in rabbit3, and radioactivity content in urine was estimated at 48-72 h. The note with it: rabbit, in vivo, po.
Data set [4] has as its system Oryctolagus cuniculus. Briefly: 100 mg/kg of [14C]- radiolabeled compound was orally administered in rabbit3, and radioactivity content in feces was estimated at 0-48 hr. Particulars: rabbit, in vivo, po.

For `CN1CCS/C1=N\C(=O)CCC(=O)/N=C1/SCCN1C`, the Radioactivity with Oryctolagus cuniculus [1] turned out to be 26.5%. In addition, the Administered dose is 9% and 1% in the data set on Oryctolagus cuniculus [2]; 0.2% in the data set on Oryctolagus cuniculus [3]; 3.8% in the data set on Oryctolagus cuniculus [4].
